In the library only some 2.1% were active in any assay of this set; here they are far more common.
PAX8 inh HTS – inhibitors of PAX8-driven TPO luciferase reporter, primary screen, RMG-I cells, single concentration | AID 652154, 2013 | 360,000 tested, 1.2% active | SteadyGlo, 24 h | inhibition, % at 12.6 µM;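 active = mean replicate inhibition at least 60% with every replicate also reaching 60%; inconclusive = only one of the two criteria is met; inactive = mean below 60% and not all replicates reaching 60%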;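 also: luciferase light reporting Pax8 driven TPO promoter activity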
AF4-AF9 inh – inhibitors of AF4 peptide binding to AF9, primary screen, biochemical, AlphaScreen, biotin-AF4 peptide, FLAG-AF9, single point. inhibition, % at 10 µM. 350,000 tested, 0.47% active. AID 651704, 2012;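 active = every replicate reaching a set inhibition limit, whatever the replicate mean, cut at about 25% in these data; inconclusive = mean inhibition reaches that limit but some replicates miss it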
Target sequence (P42568 whole entry, looked up): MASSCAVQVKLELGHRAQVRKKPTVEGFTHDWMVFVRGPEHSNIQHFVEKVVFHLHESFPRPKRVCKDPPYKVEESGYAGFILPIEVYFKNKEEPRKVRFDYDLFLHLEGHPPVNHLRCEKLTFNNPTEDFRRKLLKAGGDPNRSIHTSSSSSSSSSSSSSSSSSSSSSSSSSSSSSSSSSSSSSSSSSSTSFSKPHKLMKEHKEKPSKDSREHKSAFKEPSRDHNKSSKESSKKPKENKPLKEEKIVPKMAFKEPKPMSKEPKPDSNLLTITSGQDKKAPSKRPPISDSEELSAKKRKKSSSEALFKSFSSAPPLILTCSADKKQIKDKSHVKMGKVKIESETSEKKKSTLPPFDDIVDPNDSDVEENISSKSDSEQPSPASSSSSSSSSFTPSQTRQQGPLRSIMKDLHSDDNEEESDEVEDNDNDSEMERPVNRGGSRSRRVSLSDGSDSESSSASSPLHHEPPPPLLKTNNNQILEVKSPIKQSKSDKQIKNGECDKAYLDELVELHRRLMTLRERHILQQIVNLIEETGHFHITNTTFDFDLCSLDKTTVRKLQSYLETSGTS
PGC1a acetyl inh – inhibitors of PGC1a acetylation signal, primary screen, cell-based, U2OS, AlphaScreen, inhibitor mode; AlphaScreen anti-acetyl-lysine; with virally co-expressed GCN5 acetyltransferase; inhibition, % at 15.6 µM; 350,000 tested, 0.17% active;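 active = every replicate shows inhibition of at least 40%; inconclusive = mean inhibition at least 40% but some replicate below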
XiGFP reactiv – activators of inactive X chromosome reactivation, primary screen, imaging, XiGFP fibroblasts, GFP high-content imaging, set 2; XiGFP mouse fibroblasts, % GFP-positive cells imaging, 3 d; cells co-treated with 5-aza-dC sensitizer; scaled so ellipticine positive control = 100%; activation, % at 7.58 µM; 360,000 tested, 0.055% active;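 active = mean normalized replicate activation at least 10% and every replicate at or above 10%; inconclusive = only one of the two criteria met; inactive = mean below 10% and not all replicates reach 10%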
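Material: SV40-immortalized XiGFP fibroblast cells, line 68-5-11 | Buffer or medium: DMEM containing 5-aza-dC | Dosing: One concentration, pinned | Times: 3 d treatment, 15 min room-temperature fixation | Controls: Ellipticine 6 µM positive control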
GSIS activator – GLuc luminescence reporter in INS-1E cells, primary screen for activators of glucose-dependent secretion of insulin. INS-1E GLuc reporter insulin secretion, 2-3 h. activation, % at 16.6 µM. 370,000 tested, 0.61% active. AID 743287, 2014;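 active = lowest replicate activation of at least 40%, so every replicate reaches that level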
EWS-Fli inh – EWS/Fli-driven NR0B1 reporter inhibitors, primary screen, A673 cells, NR0B1 luciferase, luminescence, MLPCN library. viability-normalised. inhibition, % at 12.6 µM. 350,000 tested, 0.67% active. AID 651661, 2012;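 active = mean inhibition of at least 50% after viability correction, with every replicate also passing that limit; inconclusive = mean reaches 50% but only one of two replicates passes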;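 also: firefly luciferase signal divided by Alamar Blue viability fluorescence both relative to DMSO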
A number is an active result; – = inactive; ? = inconclusive; · = no result given; + = active, no number; ! = repeats disagree.

SMILES	PAX8 inh HTS	AF4-AF9 inh	PGC1a acetyl inh	XiGFP reactiv	GSIS activator	EWS-Fli inh
CC(=O)c1ccc(NC(=O)C2(c3ccccc3)CC2(Cl)Cl)cc1 (centres undefined)	–	33	–	–	–	–
CCCN(CCC)C1Sc2ccc(C(=O)OC)cc2NC1=O (centres undefined)	·	·	–	·	–	·
CC1=NN(C(N)=S)C(=O)C1N=Nc1ccccc1O (centres undefined)	–	–	–	–	–	–
Cc1cc(C)n(-c2nc(NCCN(C)C)c3c4c(sc3n2)CCCC4)n1	97	–	·	–	53	–
Cc1noc(C)c1NC(=O)N(C)C[C@@H]1OCCCC[C@@H](C)Oc2ccc(NS(=O)(=O)c3c(C)noc3C)cc2C(=O)N([C@H](C)CO)C[C@H]1C	–	–	–	–	–	–
CCC(=O)N1CC[C@H]2[C@H](CO)Nc3ccc(C#Cc4ccc(OC)cc4)cc3[C@H]21	·	26	–	–	–	·
COc1ccc(CN2CC3(CCN(S(=O)(=O)c4ccc(C)cc4)CC3)c3c([nH]c4cc(OC)ccc34)[C@@H]2CO)cc1	·	·	·	–	–	·
CCOC(=O)c1ccc2c(c1)sc(=NC(=O)c1ccco1)n2CCOC	–	·	–	–	65	·
CCOC(=O)C(CC)(CC)C(=O)/C=C/c1ccc(Br)cc1	·	·	57	·	65	·
Nc1ccc2c(c1)Cc1cc([N+](=O)[O-])ccc1-2	–	–	·	–	–	–
COCCn1c(C)cc(C2=NNC(=Nc3ccc(Cl)cc3Cl)SC2)c1C	·	·	–	·	·	·
COc1ccccc1-c1cnc2c(c1)C(=O)N([C@@H](C)CO)C[C@@H](C)[C@@H](CN(C)C(C)=O)O2	–	–	–	–	–	–
COc1ccc(OC)c(N(CC(=O)NN=C2CCN(C)CC2)S(=O)(=O)c2ccccc2)c1	–	–	·	–	92.6	–
Nc1nc(N)c2cc(Sc3cccc(C(F)(F)F)c3)ccc2n1	–	–	–	–	–	–
COCc1ccc(CN2CCC(CO)(CC3CCCCO3)CC2)o1 (centres undefined)	–	–	–	–	–	–
Cc1ccccc1-c1ccc([C@@H]2[C@H]3CN(S(=O)(=O)c4cn(C)cn4)CCCCN3[C@H]2CO)cc1	–	–	–	–	–	·
CCCNC(=O)C1(C)CCN(C(=O)c2cccc(C#N)c2)C1 (centres undefined)	–	28	–	–	–	–
O=C(Cc1ccccc1)NCC(=O)N/N=C/c1ccc(C(=O)O)cc1	–	–	–	–	–	·
C[C@H]1CCCCO[C@H](CN(C)C(=O)Nc2ccc(C(F)(F)F)cc2)[C@@H](C)CN([C@@H](C)CO)C(=O)c2cc(NC(=O)Nc3ccc(C(F)(F)F)cc3)ccc2O1	–	·	–	–	–	–
C[C@H](CO)N1C[C@H](C)[C@H](CN(C)Cc2ccc(-c3ccccc3)cc2)Oc2c(NS(=O)(=O)c3ccc(F)cc3)cccc2C1=O	64.7	–	–	–	–	–
O=C(N/N=C/c1ccccn1)c1cc(-c2ccc(Br)s2)[nH]n1	–	–	·	–	–	–
COc1cccc(S(=O)(=O)N2CC[C@@H]3[C@@H](CO)Nc4ccc(-c5ccccc5OC)cc4[C@@H]32)c1	80	–	–	–	–	–
COc1cc2c(cc1OC)/C(=C/C(C)=O)OC2	–	·	·	–	119.3	–
Cc1nnc(NC(=O)CSc2nnc(CC(=O)Nc3ccccc3F)n2C)s1	–	53	–	–	–	–
CCOC(=O)C1C(=O)C=C(c2cccs2)CC1c1ccccc1 (centres undefined)	–	–	·	–	·	–
SMILES	PAX8 inh HTS	AF4-AF9 inh	PGC1a acetyl inh	XiGFP reactiv	GSIS activator	EWS-Fli inh
Cc1nc([N+](=O)[O-])c(Br)n1CC(=O)c1ccc(Br)cc1	–	·	64.1	·	·	·
C[C@H](CO)N1C[C@H](C)[C@H](CN(C)Cc2ccc(C(=O)Nc3ccccc3N)cc2)Oc2ccc(NS(=O)(=O)c3ccc(Cl)cc3)cc2CC1=O	–	–	–	–	–	–
CN1C[C@H](O)COC[C@H]2O[C@@H](CC(=O)N3CCN(c4ccccc4)CC3)CC[C@@H]21	–	–	–	–	–	–
N#Cc1ccc(-c2ccc([C@@H]3[C@@H](CO)N4C(=O)CN(C(=O)C5CCC5)C[C@@H]34)cc2)cc1	–	–	–	–	–	–
CC1=CC(C)(C)n2c(O)c(N=N)c3cc(C)cc1c32	–	25.9	–	–	·	–
Cc1ccccc1CSc1nnc(-c2cccs2)n1Cc1ccco1	–	·	–	·	·	·
Cc1cccc(NNC(=O)C(=O)NNc2cccc(C)c2)c1	–	–	–	–	–	–
Cc1ccc(S(=O)(=O)Nc2ccc3c(c2)C(=O)N([C@H](C)CO)C[C@H](C)[C@@H](CN(C)S(=O)(=O)c2ccc(C)cc2)O3)cc1	–	–	–	–	–	–
CCOc1ncccc1C(=O)NNC(=O)c1ccccc1-n1cccc1	·	–	·	–	54.1	·
C[C@@H]1CN([C@@H](C)CO)C(=O)c2cc(NC(=O)Nc3ccc(C(F)(F)F)cc3)ccc2O[C@@H](C)CCCCO[C@H]1CN(C)Cc1ccncc1	86.3	–	–	–	–	–
Cc1cccc(OCc2nc(-c3ccc(-n4cccc4)cc3)no2)c1	–	–	–	–	·	–
NC1=NC[C@H](CC2CCCCC2)N1CCc1cc(C(F)(F)F)cc(C(F)(F)F)c1	–	–	–	–	+	?
COc1ccc(CNC(=O)C[C@H]2C=C[C@@H](NC(=O)c3ccc4c(c3)OCO4)[C@@H](CO)O2)cc1	·	–	–	–	–	·
CCOCCOC(=O)C(C)Oc1ccc(Oc2nc(Cl)ccc2Cl)cc1 (centres undefined)	–	–	88.5	–	–	–
O=c1c(Br)ccc(Br)cc1Br	118	–	·	–	–	–
C/C(CC(=O)NCc1ccco1)=N\NC(=O)COc1ccc(C)cc1	64.7	–	·	–	–	–
COc1ccc(NC(=O)CSc2ncnc3c2sc2ccccc23)c(OC)c1	–	·	·	–	58	·
Nc1ccc(-c2nc3ccc(C(=O)O)cc3s2)cc1	102.6	–	·	–	–	84.5
Cc1nc2ccccc2c2nc(NC(=O)C(F)(F)F)nn12	–	–	–	–	50	–
O=C(NCC(F)(F)F)[C@@H]1[C@@H](CO)[C@@H]2Cn3c(cccc3=O)[C@@H]2N1C(=O)C1CC1	·	–	·	–	–	–
O=C(NCC1OCCc2ccccc21)c1ccc(NC(=O)c2ccc(Cl)cc2Cl)cc1 (centres undefined)	–	·	–	–	267	·
COc1ccc(-c2oc3cc(O)c(OC)c(O)c3c(=O)c2OC)cc1O	63	–	–	–	–	–
COCCn1c(C)cc(C2=NNC(=NC3CC3)SC2)c1C	102	–	·	–	–	90
CCCN1C[C@H](C)[C@H](OC)CN(C)C(=O)c2ccc(NC(=O)c3cccc(OC)c3)cc2OC[C@H]1C	·	–	–	–	–	–
COc1cc(/C=C/C(=O)OCC(=O)N2CCCC2)ccc1OCC#N	–	31	–	–	–	–

Source: PubChem
